Experimental findings from ChEMBL document CHEMBL5107962, “Covalent sortase A inhibitor ML346 prevents Staphylococcus aureus infection of Galleria mellonella” (RSC Med Chem, 2022) are described below.

A short description of data set [1]: Irreversible inhibition of recombinant Streptococcus pyogenes sortase A deltaN81 expressed in Escherichia coli BL21(DE3) cells using Abz-LPATG-Dnp as substrate preincubated for 10 mins followed by substrate addition and measured every 1 min for 15 mins by FRET-based assay.
Data set [2] in a line: Inhibition of recombinant Streptococcus pyogenes sortase A deltaN81 transpeptidation expressed in Escherichia coli BL21 (DE3) cells using Abz-LPATG-Dnp as substrate preincubated for 20 mins followed by substrate addition and measured every 1 min for 15 mins by FRET assay. The procedure, abridged:
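His-tagged enzyme purified by Ni-NTA and gel filtration. 1 µM SrtA preincubated with compound (0.05–50 µM) for 20 min at room temperature in 50 mM Tris-HCl pH 7.5, 150 mM NaCl, 5 mM CaCl2. Reaction started with 10 µM Abz-LPATG-Dnp, read at ex 309/em 420 nm. IC50 from a sigmoidal dose–response fit; triplicates, two experiments.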

A further data set concerns Escherichia coli. Nature of the data set: Antibacterial activity against Escherichia coli AB1157 assessed as inhibition of bacterial growth incubated for 16 to 18 hrs. It counts as functional. Conditions: time 16-18 hrs. The procedure, abridged: (§1)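 Broth microdilution: S. aureus in TSB, E. coli in LB. Overnight cultures diluted 1:1000, grown at 37 °C to A600 0.6, then diluted 1:400 into two-fold compound dilutions. Incubated 16–18 h at 37 °C without shaking. MIC taken as the lowest concentration with no visible growth. Two independent experiments.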

The test system of data set [3] is Staphylococcus aureus. Nature of the data set: Antibacterial activity against Staphylococcus aureus Newman assessed as inhibition of bacterial growth incubated for 16 to 18 hrs. The format is functional. As to conditions: time 16-18 hrs. The procedure, abridged: as §1
Data set [4] relates to Staphylococcus aureus. Nature of the data set: Anti-virulence activity against Staphylococcus aureus USA300 assessed as decrease in SpA display on cell envelope by Western blot analysis. The format is functional, organism-based. As to conditions: dose 25-200 µM, DDE = dose-dependent effect. Summed up: (§2)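 S. aureus overnight culture diluted 1:1000 in TSB and grown with inhibitor until A600 3.0. Washed cells treated with 10 µg mL-1 lysostaphin in PBS for 15 min at 37 °C. Supernatant (cell-wall anchored proteins) run on SDS-PAGE and immunoblotted for SpA, with ClpP as loading control. Three independent experiments.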

A short description of data set [5]: Toxicity in Galleria mellonella larvae assessed as survivability measured after 120 hrs. Summed up:
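G. mellonella larvae (2-2.5 cm, creamy), starved 24 h, injected with 10 µL compound in vehicle (5% DMSO, 20% PEG300, 75% PBS with 6.6% solutol HS-15). Kept at 37 °C; survival and appearance recorded over 120 h with photography. Three independent experiments.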

In data set [6] the test system is Staphylococcus aureus. Description: Anti-virulence activity against Staphylococcus aureus Newman assessed as decrease in SpA display on cell envelope at 25 to 200 uM by Western blot analysis. It counts as functional, organism-based. Conditions: dose 25-200 µM. The procedure, abridged: as §2
The target in another data set is Sortase A (Staphylococcus aureus, UniProt Q9S446). Description: Irreversible inhibition of recombinant Staphylococcus aureus sortase A deltaN24 expressed in Escherichia coli BL21(DE3) cells using Abz-LPATG-Dnp as substrate preincubated for 10 mins followed by substrate addition and measured every 1 min for 15 mins by FRET-based assay. Summed up: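 SaSrtAΔN24 preincubated with compound for 10, 20, 40 or 60 min before FRET IC50 determination with Abz-LPATG-Dnp in Tris pH 7.5, NaCl, CaCl2 buffer.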

Data set [7] relates to Staphylococcus aureus. Nature of the data set: Antibiofilm activity against methicillin-resistant Staphylococcus aureus USA300 assessed as reduction in biofilm biomass at 25 to 200 uM incubated for 18 hrs by crystal violet staining based microplate reader analysis. It counts as functional, organism-based. As to conditions: dose 25-200 µM. The procedure, abridged:
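S. aureus overnight culture diluted 1:1000 in TSB with inhibitor, grown static at 37 °C for 18 h. Wells rinsed with PBS, fixed with methanol 10 min, stained with 0.1% crystal violet 15 min. Stain dissolved in 33% acetic acid and A600 read. Three independent experiments, mean ± SEM.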

Structures are written as SMILES. The source made the active and inactive calls. The rule behind the calls is not given here.

For the compound `COc1ccc(/C=C/C=C2C(=O)NC(=O)NC2=O)cc1`, the IC50 in [1] was found to be 3700 nM; in [2], 1370 nM; at Sortase A, 1100 nM. In addition, the minimum inhibitory concentration (MIC) with Escherichia coli and in the data set with Staphylococcus aureus [3] was above 512 µg/mL in each case. Further, the Activity entry in the data set with Staphylococcus aureus [4] is “Dde”; in data set [5], “Non-Toxic”. The outcome in the data set on Staphylococcus aureus [6] and in the data set on Staphylococcus aureus [7] was Active.
